# Tested on: Rattus norvegicus
# Assay: Antihypertensive activity in spontaneously hypertensive rats was measured as average blood pressure at 100 mg/kg, p.o. after 24 hours of postdose-1.
# Type: functional
# Settings: route oral
# How it was run: (§1)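 Spontaneously hypertensive rats aged 12 to 16 weeks, in groups of five with systolic pressure of 170 mmHg or more. Oral dosing as a solution or suspension in 0.25% methylcellulose, 5 mL/kg, with a vehicle control group. Tail-cuff systolic pressure was read predose and 4 and 24 h after each of two doses. Values were compared with predose by Student's t test.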
row,Compound,BP
1,CCOC(=O)N1CCN(CCn2nc(-c3ccc(Cl)cc3)c(-c3ccc(Cl)cc3)c(C(C)=O)c2=O)CC1,182 mmHg
2,CC(C)NCCn1nc(-c2ccc(Cl)cc2)c(-c2ccc(Cl)cc2)c(C#N)c1=O.Cl,206 mmHg
3,CC(=O)c1c(-c2ccc(Cl)cc2)c(-c2ccc(Cl)cc2)nn(CCN(C)C)c1=O,179 mmHg
4,CC(=O)c1c(-c2ccc(Cl)cc2)c(-c2ccc(Cl)cc2)nn(CCN(C)C)c1=O.Cl,170 mmHg
5,CC(=O)c1c(-c2ccc(Cl)cc2)c(-c2ccc(Cl)cc2)nn(CCNC(C)C)c1=O,181 mmHg
6,CC(=O)NCCn1nc(-c2ccc(Cl)cc2)c(-c2ccc(Cl)cc2)c(C(C)=O)c1=O,146 mmHg
7,COCCn1nc(-c2ccc(Cl)cc2)c(-c2ccc(Cl)cc2)c(C(C)=O)c1=O,148 mmHg
8,CC(=O)c1c(-c2ccc(Cl)cc2)c(-c2ccc(Cl)cc2)nn(CCN2CCCCC2)c1=O,163 mmHg

# Tested on: Rattus norvegicus
# Assay: Antihypertensive activity in spontaneously hypertensive rats was measured as average blood pressure at 100 mg/kg, po after 24 hours of postdose-2
# Type: functional
# Settings: not given
# How it was run: as §1
row,Compound,BP
1,CCOC(=O)N1CCN(CCn2nc(-c3ccc(Cl)cc3)c(-c3ccc(Cl)cc3)c(C(C)=O)c2=O)CC1,183 mmHg
2,CC(C)NCCn1nc(-c2ccc(Cl)cc2)c(-c2ccc(Cl)cc2)c(C#N)c1=O.Cl,173 mmHg
3,CC(=O)c1c(-c2ccc(Cl)cc2)c(-c2ccc(Cl)cc2)nn(CCN(C)C)c1=O,144 mmHg
4,CC(=O)c1c(-c2ccc(Cl)cc2)c(-c2ccc(Cl)cc2)nn(CCN(C)C)c1=O.Cl,184 mmHg
5,CC(=O)c1c(-c2ccc(Cl)cc2)c(-c2ccc(Cl)cc2)nn(CCNC(C)C)c1=O,176 mmHg
6,CC(=O)NCCn1nc(-c2ccc(Cl)cc2)c(-c2ccc(Cl)cc2)c(C(C)=O)c1=O,145 mmHg
7,COCCn1nc(-c2ccc(Cl)cc2)c(-c2ccc(Cl)cc2)c(C(C)=O)c1=O,158 mmHg
8,CC(=O)c1c(-c2ccc(Cl)cc2)c(-c2ccc(Cl)cc2)nn(CCN2CCCCC2)c1=O,176 mmHg

# Tested on: Rattus norvegicus
# Assay: Antihypertensive activity in spontaneously hypertensive rats was measured as average blood pressure at 30 mg/kg, p.o. after 24 hours of postdose-1
# Type: functional
# Settings: route oral
# How it was run: as §1
row,Compound,BP
1,CC(=O)c1c(-c2ccc(Cl)cc2)c(-c2ccc(Cl)cc2)nn(CCN(C)C)c1=O,164 mmHg

# Tested on: Rattus norvegicus
# Assay: Antihypertensive activity in spontaneously hypertensive rats was measured as average blood pressure at 30 mg/kg, p.o. after 24 hours of postdose-2
# Type: functional
# Settings: route oral
# How it was run: as §1
row,Compound,BP
1,CC(=O)c1c(-c2ccc(Cl)cc2)c(-c2ccc(Cl)cc2)nn(CCN(C)C)c1=O,193 mmHg

# Tested on: Rattus norvegicus
# Assay: Antihypertensive activity in spontaneously hypertensive rats was measured as average blood pressure at 30 mg/kg, po after 4 hours of postdose-1.
# Type: functional
# Settings: not given
# How it was run: as §1
row,Compound,BP
1,CC(=O)c1c(-c2ccc(Cl)cc2)c(-c2ccc(Cl)cc2)nn(CCN(C)C)c1=O,182 mmHg

# Tested on: Rattus norvegicus
# Assay: Antihypertensive activity in spontaneously hypertensive rats was measured as average blood pressure at 30 mg/kg, p.o. after 4 hours of postdose-2
# Type: functional
# Settings: route oral
# How it was run: as §1
row,Compound,BP
1,CC(=O)c1c(-c2ccc(Cl)cc2)c(-c2ccc(Cl)cc2)nn(CCN(C)C)c1=O,167 mmHg

# Tested on: Rattus norvegicus
# Assay: Antihypertensive activity in spontaneously hypertensive rats was measured as average blood pressure at 30 mg/kg, p.o. before predose
# Type: functional
# Settings: route oral
# How it was run: as §1
row,Compound,BP
1,CC(=O)c1c(-c2ccc(Cl)cc2)c(-c2ccc(Cl)cc2)nn(CCN(C)C)c1=O,199 mmHg

# Tested on: Rattus norvegicus
# Assay: Antihypertensive activity in spontaneously hypertensive rats was measured as average blood pressure at 100 mg/kg, p.o. after 4 hours of postdose-1
# Type: functional
# Settings: route oral
# How it was run: as §1
row,Compound,BP
1,CC(=O)NCCn1nc(-c2ccc(Cl)cc2)c(-c2ccc(Cl)cc2)c(C(C)=O)c1=O,149 mmHg
2,COCCn1nc(-c2ccc(Cl)cc2)c(-c2ccc(Cl)cc2)c(C(C)=O)c1=O,142 mmHg

# Tested on: Rattus norvegicus
# Assay: Antihypertensive activity in spontaneously hypertensive rats was measured as average blood pressure at 100 mg/kg, p.o. after 4 hours of postdose-1.
# Type: functional
# Settings: route oral
# How it was run: as §1
row,Compound,BP
1,CCOC(=O)N1CCN(CCn2nc(-c3ccc(Cl)cc3)c(-c3ccc(Cl)cc3)c(C(C)=O)c2=O)CC1,186 mmHg
2,CC(C)NCCn1nc(-c2ccc(Cl)cc2)c(-c2ccc(Cl)cc2)c(C#N)c1=O.Cl,218 mmHg
3,CC(=O)c1c(-c2ccc(Cl)cc2)c(-c2ccc(Cl)cc2)nn(CCN(C)C)c1=O,182 mmHg
4,CC(=O)c1c(-c2ccc(Cl)cc2)c(-c2ccc(Cl)cc2)nn(CCN(C)C)c1=O.Cl,200 mmHg
5,CC(=O)c1c(-c2ccc(Cl)cc2)c(-c2ccc(Cl)cc2)nn(CCNC(C)C)c1=O,211 mmHg
6,CC(=O)c1c(-c2ccc(Cl)cc2)c(-c2ccc(Cl)cc2)nn(CCN2CCCCC2)c1=O,180 mmHg

# Tested on: Rattus norvegicus
# Assay: Antihypertensive activity in spontaneously hypertensive rats was measured as average blood pressure at 100 mg/kg, p.o. after 4 hours of postdose-2
# Type: functional
# Settings: route oral
# How it was run: as §1
row,Compound,BP
1,CCOC(=O)N1CCN(CCn2nc(-c3ccc(Cl)cc3)c(-c3ccc(Cl)cc3)c(C(C)=O)c2=O)CC1,151 mmHg
2,CC(C)NCCn1nc(-c2ccc(Cl)cc2)c(-c2ccc(Cl)cc2)c(C#N)c1=O.Cl,209 mmHg
3,CC(=O)c1c(-c2ccc(Cl)cc2)c(-c2ccc(Cl)cc2)nn(CCN(C)C)c1=O,155 mmHg
4,CC(=O)c1c(-c2ccc(Cl)cc2)c(-c2ccc(Cl)cc2)nn(CCN(C)C)c1=O.Cl,160 mmHg
5,CC(=O)c1c(-c2ccc(Cl)cc2)c(-c2ccc(Cl)cc2)nn(CCNC(C)C)c1=O,143 mmHg
6,CC(=O)NCCn1nc(-c2ccc(Cl)cc2)c(-c2ccc(Cl)cc2)c(C(C)=O)c1=O,136 mmHg
7,COCCn1nc(-c2ccc(Cl)cc2)c(-c2ccc(Cl)cc2)c(C(C)=O)c1=O,144 mmHg
8,CC(=O)c1c(-c2ccc(Cl)cc2)c(-c2ccc(Cl)cc2)nn(CCN2CCCCC2)c1=O,165 mmHg

# Tested on: Rattus norvegicus
# Assay: Antihypertensive activity in spontaneously hypertensive rats was measured as average blood pressure at 100 mg/kg, p.o. before predose
# Type: functional
# Settings: route oral
# How it was run: as §1
row,Compound,BP
1,CCOC(=O)N1CCN(CCn2nc(-c3ccc(Cl)cc3)c(-c3ccc(Cl)cc3)c(C(C)=O)c2=O)CC1,200 mmHg
2,CC(C)NCCn1nc(-c2ccc(Cl)cc2)c(-c2ccc(Cl)cc2)c(C#N)c1=O.Cl,220 mmHg
3,CC(=O)c1c(-c2ccc(Cl)cc2)c(-c2ccc(Cl)cc2)nn(CCN(C)C)c1=O,201 mmHg
4,CC(=O)c1c(-c2ccc(Cl)cc2)c(-c2ccc(Cl)cc2)nn(CCN(C)C)c1=O.Cl,205 mmHg
5,CC(=O)c1c(-c2ccc(Cl)cc2)c(-c2ccc(Cl)cc2)nn(CCNC(C)C)c1=O,216 mmHg
6,CC(=O)NCCn1nc(-c2ccc(Cl)cc2)c(-c2ccc(Cl)cc2)c(C(C)=O)c1=O,220 mmHg
7,COCCn1nc(-c2ccc(Cl)cc2)c(-c2ccc(Cl)cc2)c(C(C)=O)c1=O,186 mmHg
8,CC(=O)c1c(-c2ccc(Cl)cc2)c(-c2ccc(Cl)cc2)nn(CCN2CCCCC2)c1=O,192 mmHg

# Source: ChEMBL document CHEMBL1121371, “Antihypertensive 5,6-diarylpyridazin-3-ones” (1980)
